This note sets out measurements from ChEMBL document CHEMBL1125493, “HIV-1 neutralization and tumor cell proliferation inhibition in vitro by simplified analogues of pyrido[4,3,2-mn]thiazolo[5,4-b]acridine marine alkaloids” (J Med Chem, 1992).

What is called Inhibition is the drop in the measured response relative to a control, in per cent. Higher therefore signals a strong effect.

Molecules are shown by their SMILES.

Experiment [1] relates to Human immunodeficiency virus 1. Put plainly: Inhibitory effect against HIV-1 induced cytopathic effects(HIV-1 neutralization) in MT-4 lymphocytes at a concentration of 100 ug/mL (0.2900 uM/mL). In kind it is functional. In a few lines:
(§1)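 HIV-1 Molt IIIB (~2 × 10^4 TCID50 in 100 μL) preincubated 1 h at 37 °C with a single compound dose, then added to MT-4 cells (5 × 10^5 cells/well, 1 mL). Cultured at 37 °C, 5% CO2. Viable cells counted by trypan blue exclusion on days 4 and 7. Triplicates; % viable cells. Controls: infected cells (positive), uninfected cells (negative).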

Experiment [2] has as its system MT4. Description: Cytotoxic effect in cultured MT-4 lymphocytes at a concentration of 2 ug/mL (0.0060 uM/mL). In kind it is functional, Homo sapiens. In a few lines: (§2)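 MT-4 cells at 5 × 10^4 cells/well, 1 mL total, cultured with compound diluted in RPMI 1640 with 10% FBS, 10 mM HEPES, penicillin/streptomycin and 2 mM glutamine, at 37 °C under 5% CO2. Viability was scored by trypan blue exclusion on days 4 and 7, in triplicate, as % viable cells.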

The subject of experiment [3] is MT4. Description: Cytotoxic effect in cultured MT-4 lymphocytes at a concentration of 10 ug/mL (0.0290 uM/mL). In kind it is functional, Homo sapiens. In a few lines: as §2
In experiment [4] the test system is Human immunodeficiency virus 1. Put plainly: Inhibitory effect (100 uM) against HIV-1 in human peripheral blood monocyte cells(PBMC) (EC50 ->34.5 ug/mL). In kind it is functional.
Experiment [5] has as its system MT4. Put plainly: Cytotoxic effect in cultured MT-4 lymphocytes at a concentration of 100 ug/mL (0.2900 uM/mL). In kind it is functional, Homo sapiens. In a few lines: as §2
The test system of experiment [6] is Human immunodeficiency virus 1. Description: Percent HIV-1 bound to H-9 cells at a concentration of 100(ug/mL). It is filed as functional. In a few lines: (§3)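 HIV-1 Molt IIIB (50 μL) incubated overnight with compound at 100 μg/mL, then with uninfected H-9 cells 2 h at 37 °C. Washed; stained with HIV-positive human serum (1:100) then FITC anti-human IgG (1:10), 30 min at 4 °C each. Formaldehyde-fixed (0.5%) and analysed by flow cytometry for % virus bound and % binding inhibition.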

The subject of experiment [7] is MCF7. Put plainly: […] breast tumor cell proliferation inhibition by the compound in vitro at a concentration of 60 uM. In kind it is functional, Homo sapiens. In a few lines: (§4)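 Breast tumor cells treated with specified compound concentrations in RPMI-1640 in 1% agar with 5% FBS for 1 week. Viability compared with a control given distilled water in place of drug; 5-fluorouracil as standard cytotoxic drug. Reported as concentration-dependent cell survival.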

The subject of experiment [8] is Human immunodeficiency virus 1. Put plainly: Protection of MT-4 lymphocytes by the compound against HIV-1 infectivity in vitro at a concentration of 100 ug/mL (0.30 uM/mL). It is filed as functional. In a few lines: (§5)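 Virus (HIV-1 Molt IIIB, ~2 × 10^4 TCID50) preincubated with compound 1 h at 37 °C, 5% CO2. Then added to MT-4 cells (5 × 10^5 cells/well) and cultured at 37 °C. Trypan blue viability counts taken on days 4 and 7, triplicate at each concentration. Controls were infected and uninfected cells. Reported as % viable (surviving) MT-4 cells.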

The subject of experiment [9] is MT4. Put plainly: Protection of MT-4 lymphocytes by the compound against HIV-1 infectivity in vitro at a concentration of 25 ug/mL (0.075 uM/mL). It is filed as functional, Homo sapiens. In a few lines: as §5
In experiment [10] the test system is Human immunodeficiency virus 1. Description: Protection of MT-4 lymphocytes by the compound against HIV-1 infectivity in vitro at a concentration of 400 ug/mL (1.20 uM/mL). In kind it is functional. In a few lines: as §5
The test system of experiment [11] is Human immunodeficiency virus 1. Put plainly: Inactivation of HIV-MN strain in MT-4 lymphocytes in vitro at a concentration of 100 ug/mL (0.30 uM/mL). In kind it is functional. In a few lines: (§6)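 Compound (50 μL) was mixed with 50 μL of HIV-1 Molt IIIB or HIV-MN inoculum in RPMI 1640 for 1 h at room temperature. The mixture was added to 5 × 10^4 MT-4 cells and kept 7 days at 37 °C, 5% CO2. MTT (5.0 mg/mL) was added for 4 h, the reaction was stopped with 0.04 N HCl/2-propanol, and OD was read at 570 nm. % inactivation was calculated from OD relative to uninfected cells and untreated virus, mean of three.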

In experiment [12] the test system is MT4. Description: Cytotoxic effect in cultured MT-4 lymphocytes at a concentration of 100 ug/mL (0.3000 uM/mL). It is filed as functional, Homo sapiens. In a few lines: as §2
Experiment [13] has as its system COLO 320DM. Description: COLO 320DM colon tumor cell proliferation inhibition by the compound in vitro at a concentration of 60 uM. It is filed as functional, Homo sapiens. In a few lines:
(§7)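 Tumor cells grown in RPMI-1640 in 1% agar with 5% fetal bovine serum, exposed to the specified concentrations for 1 week. Viability was assessed against a control given distilled water in place of drug. 5-Fluorouracil served as the positive cytotoxic standard. Results are reported as concentration-dependent cell survival.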

In experiment [14] the test system is Human immunodeficiency virus 1. Put plainly: Percent inhibition of HIV-1 binding to H-9 cells at a concentration of 100(ug/mL). It is filed as functional. In a few lines:
as §3

For experiment [15], the system named is COLO 320DM. Put plainly: COLO 320DM colon tumor cell proliferation inhibition by the compound in vitro at a concentration of 6.0 uM. In kind it is functional, Homo sapiens. In a few lines:
as §7

In experiment [16] the test system is MT4. Description: Protection of MT-4 lymphocytes by the compound against HIV-1 infectivity in vitro at a concentration of 50 ug/mL (0.150 uM/mL). It is filed as functional, Homo sapiens. In a few lines: as §5
Experiment [17] relates to COLO 320DM. Put plainly: COLO 320DM colon tumor cell proliferation inhibition by the compound in vitro at a concentration of 0.6 uM. In kind it is functional, Homo sapiens. In a few lines: as §7
Experiment [18] has as its system Human immunodeficiency virus 1. Description: Inhibitory effect against HIV-1 induced cytopathic effects(HIV-1 neutralization) in MT-4 lymphocytes at a concentration of 100 ug/mL (0.3000 uM/mL). It is filed as functional. In a few lines: as §1
A general note: Damage to the host cells serves as the signal in cytopathic effect assays.

Experiment [19] relates to MT4. Put plainly: Cytotoxic effect in cultured MT-4 lymphocytes at a concentration of 10 ug/mL (0.0300 uM/mL). In kind it is functional, Homo sapiens. In a few lines:
as §2

Experiment [20] deals with Human immunodeficiency virus 1. Put plainly: Inactivation of HIV-MN strain in MT-4 lymphocytes in vitro at a concentration of 400 ug/mL (1.20 uM/mL). It is filed as functional. In a few lines: as §6
Experiment [21] has as its system Human immunodeficiency virus 1. Description: Inactivation of HIV-MN strain in MT-4 lymphocytes in vitro at a concentration of 200 ug/mL (0.60 uM/mL). In kind it is functional. In a few lines:
as §6

For experiment [22], the system named is MT4. Description: Protection of MT-4 lymphocytes by the compound against HIV-1 infectivity in vitro at a concentration of 12.5 ug/mL (0.038 uM/mL). In kind it is functional, Homo sapiens. In a few lines:
as §5

Experiment [23] in a line: Calu3 lung tumor cell proliferation inhibition by the compound in vitro at a concentration of 60 uM. In kind it is functional, Homo sapiens. In a few lines: as §7
The test system of experiment [24] is Human immunodeficiency virus 1. Put plainly: Inhibitory effect (100 uM) against HIV-1 in human peripheral blood monocyte cells(PBMC) (EC50 ->32.5 ug/mL). It is filed as functional.
For experiment [25], the system named is Human immunodeficiency virus 1. Put plainly: Inactivation of HIV-MoltIIIB strain in MT-4 lymphocytes in vitro at a concentration of 100 ug/mL (0.30 uM/mL). It is filed as functional. In a few lines:
as §6

The nature of experiment [26]: Calu3 lung tumor cell proliferation inhibition by the compound in vitro at a concentration of 6.0 uM. It is filed as functional, Homo sapiens. In a few lines:
as §7

In experiment [27] the test system is MCF7. Description: […] breast tumor cell proliferation inhibition by the compound in vitro at a concentration of 0.6 uM. It is filed as functional, Homo sapiens. In a few lines:
as §4

In experiment [28] the test system is Human immunodeficiency virus 1. Description: Inactivation of HIV-MoltIIIB strain in MT-4 lymphocytes in vitro at a concentration of 400 ug/mL (1.2u M/mL). It is filed as functional. In a few lines: as §6
The subject of experiment [29] is Human immunodeficiency virus 1. Description: Protection of MT-4 lymphocytes by the compound against HIV-1 infectivity in vitro at a concentration of 200 ug/mL (0.60 uM/mL). In kind it is functional. In a few lines:
as §5

Experiment [30] deals with Human immunodeficiency virus 1. Description: Inactivation of HIV-MoltIIIB strain in MT-4 lymphocytes in vitro at a concentration of 200 ug/mL (0.60 uM/mL). It is filed as functional. In a few lines: as §6
Experiment [31] relates to MCF7. Description: […] breast tumor cell proliferation inhibition by the compound in vitro at a concentration of 6.0 uM. In kind it is functional, Homo sapiens. In a few lines: as §4
Experiment [32] is described as follows: Calu3 lung tumor cell proliferation inhibition by the compound in vitro at a concentration of 0.6 uM. It is filed as functional, Homo sapiens. In a few lines: as §7
Experiment [33] deals with MT4. Description: Cytotoxic effect in cultured MT-4 lymphocytes at a concentration of 2 ug/mL (0.0080 uM/mL). It is filed as functional, Homo sapiens. In a few lines:
as §2

For `Nc1nc2cc3c(O)c4ccccc4nc3cc2[nH]1`, the Viability in experiment [1] came to 12.5%; in the experiment on MT4 [2] it was 90%; in the experiment with MT4 [3], 88.8%; with MT4 [5], 81.5%. The compound further yielded an Inhibition in [4] of 33%.
`O=C([O-])CSc1ccc2c(c1)c(=O)c1ccccc1n2C1CC1.[Na+]` gave a Bound in experiment [6] of 28.7%. Also, the Viability in the experiment with MCF7 [7] amounted to 44%; in the experiment with MT4 [2], 96.6%; with MT4 [12], 100%; in the experiment with COLO 320DM [13] it was 87%; in the experiment on COLO 320DM [15], 108%; in the experiment on COLO 320DM [17], 107%. Also, the Viability in experiment [18] is 83.7%; with MT4 [19], 96%; in [23], 44%; in [26], 73%; in the experiment on MCF7 [27], 91%; with MCF7 [31] it was 86%. For the same compound, in [32], the Viability is listed as 104%. The Survival in experiment [8] worked out at 83.7%; in the experiment with MT4 [9], 85.5%; in [10], 86%; with MT4 [16], 89.2%; with MT4 [22], 77.3%; in [29], 81.3%. In addition, the Inactivation was determined as 11.3% in experiment [11]; 11.6% in experiment [20]; 10% in experiment [21]; 3.9% in experiment [25]; 23.3% in [28]; 23.5% in [30]. Also, the values for the Inhibition in [14] and in [24] were 13.8% and 29%, respectively.
In turn, `Cc1nc2cc3nc4ccccc4cc3cc2s1.Cl` yielded a Viability in the experiment with MT4 [33] of 85%.
